Data taken from ChEMBL document CHEMBL1955778, “Design and synthesis of novel 7-aminoquinazoline derivatives: antitumor and anticonvulsant activities” (Bioorg Med Chem Lett, 2012).

What was measured:
Mus musculus [1] = organism: Mus musculus; assay: Protective index, ratio of TD50 for mouse to ED50 for pentylenetetrazol-induced seizure in mouse; type: functional
Procedure, shortened: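 Mice. Index is TD50/ED50. TD50 is the dose causing minimal neurological toxicity in 50% of mice in the Chimney test. ED50 is the dose protecting 50% of mice against pentylenetetrazole-induced seizures. Both are estimated from testing at several doses.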

Mus musculus [2] = assay: Anticonvulsant activity in mouse assessed as protection against strychnine-induced seizure at 1.4 mmol/kg, ip administered 30 min prior to strychnine-challenge measured after 60 mins relative to control; type: functional
Mus musculus [3] = assay: Anticonvulsant activity in mouse assessed as protection against picrotoxin-induced seizure at 1.4 mmol/kg, ip administered 30 min prior to picrotoxin-challenge measured after 60 mins relative to control; type: functional
Mus musculus [4] = assay: Anticonvulsant activity in ip dosed mouse assessed as protection against pentylenetetrazol-induced seizure administered 30 min prior to pentylenetetrazol-challenge measured after 60 mins; type: functional
Procedure, shortened: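 Mice received several doses for quantification. ED50 taken as the dose protecting 50% of mice against pentylenetetrazol-induced seizures.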

[5] = Toxicity in ip dose mouse assessed as mortality; type: organism-based; conditions: in vivo
Procedure, shortened: (§1)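 In mice, LD50 is the dose causing 50% mortality. ED50 is the dose protecting 50% of mice against pentylenetetrazole-induced seizures. Therapeutic index = LD50/ED50.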

[6] = Neurotoxicity in ip dosed mouse assessed as impaired motor coordination administered 30 mins prior to test by chimney test; type: toxicity, organism-based; conditions: in vivo
Procedure, shortened: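 Mice, Chimney test. TD50 is the dose that produces minimal neurological toxicity (impaired motor coordination) in 50% of animals, estimated from testing at several doses.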

[7] = Therapeutic index, ratio of LD50 for mouse to ED50 for pentylenetetrazol-induced seizure in mouse; type: organism-based; conditions: in vivo, read-out: Ratio LD50/ED50; procedure, shortened: as §1
Mus musculus [8] = assay: Anticonvulsant activity in mouse assessed as protection against pentylenetetrazol-induced seizure at 1.4 mmol/kg, ip administered 30 min prior to pentylenetetrazol-challenge measured after 60 mins relative to control; type: functional
Mus musculus [9] = assay: Anticonvulsant activity in mouse assessed as protection against maximal electroshock-induced seizure at 1.4 mmol/kg, ip administered 30 min prior to maximal electroshock-challenge measured after 60 mins relative to control; type: functional
BT-549 = assay: Growth inhibition of human BT549 cells at 10 uM relative to control; type: functional; conditions: read-out: GI
Procedure, shortened: (§2)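 Each cell line in a 60-line human tumour panel exposed to one 10 μM concentration. Growth inhibition percentage computed as 100 minus the percentage activity relative to control.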

SF-295 = assay: Growth inhibition of human SF295 cells at 10 uM relative to control; type: functional; conditions: read-out: GI; procedure, shortened: as §2
MDA-MB-435 = assay: Growth inhibition of human MDA-MB-435 cells at 10 uM relative to control; type: functional; conditions: read-out: GI; procedure, shortened: as §2
HOP-62 = assay: Growth inhibition of human HOP62 cells at 10 uM relative to control; type: functional; conditions: read-out: GI; procedure, shortened: as §2
SNB-19 = assay: Growth inhibition of human SNB19 cells at 10 uM relative to control; type: functional; conditions: read-out: GI
Procedure, shortened: (§3)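 Single-dose screen across the 60-cell-line human tumor panel at 10 μM. Growth inhibition is reported as a percentage, taken as 100 minus the % growth relative to untreated control.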

OVCAR-5 = assay: Growth inhibition of human OVCAR5 cells at 10 uM relative to control; type: functional; conditions: read-out: GI; procedure, shortened: as §2
NCI-H522 = assay: Growth inhibition of human NCI-H522 cells at 10 uM relative to control; type: functional; conditions: read-out: GI; procedure, shortened: as §2
SNB-75 = assay: Growth inhibition of human SNB75 cells at 10 uM relative to control; type: functional; conditions: read-out: GI; procedure, shortened: as §3
UO-31 = assay: Growth inhibition of human UO31 cells at 10 uM relative to control; type: functional; conditions: read-out: GI; procedure, shortened: as §3
CAKI-1 = assay: Growth inhibition of human CAKI-1 cells at 10 uM relative to control; type: functional; conditions: read-out: GI; procedure, shortened: as §2
Malme-3M = assay: Growth inhibition of human MALME-3M cells at 10 uM relative to control; type: functional; conditions: read-out: GI; procedure, shortened: as §2
KM12 = assay: Growth inhibition of human KM12 cells at 10 uM relative to control; type: functional; conditions: read-out: GI; procedure, shortened: as §2
CCRF-CEM = assay: Growth inhibition of human CCRF-CEM cells at 10 uM relative to control; type: functional; conditions: read-out: GI; procedure, shortened: as §2
M14 = assay: Growth inhibition of human M14 cells at 10 uM relative to control; type: functional; conditions: read-out: GI; procedure, shortened: as §2
T47D = assay: Growth inhibition of human T47D cells at 10 uM relative to control; type: functional; conditions: read-out: GI; procedure, shortened: as §3
TK-10 = assay: Growth inhibition of human TK10 cells at 10 uM relative to control; type: functional; conditions: read-out: GI; procedure, shortened: as §3
HCT-15 = assay: Growth inhibition of human HCT15 cells at 10 uM relative to control; type: functional; conditions: read-out: GI; procedure, shortened: as §2
SF-539 = assay: Growth inhibition of human SF539 cells at 10 uM relative to control; type: functional; conditions: read-out: GI; procedure, shortened: as §2
EKVX = assay: Growth inhibition of human EKVX cells at 10 uM relative to control; type: functional; conditions: read-out: GI; procedure, shortened: as §2
SK-OV-3 = assay: Growth inhibition of human SKOV3 cells at 10 uM relative to control; type: functional; conditions: read-out: GI; procedure, shortened: as §2
SF-268 = assay: Growth inhibition of human SF268 cells at 10 uM relative to control; type: functional; conditions: read-out: GI; procedure, shortened: as §2
A498 = assay: Growth inhibition of human A498 cells at 10 uM relative to control; type: functional; conditions: read-out: GI; procedure, shortened: as §2
UACC-62 = assay: Growth inhibition of human UACC62 cells at 10 uM relative to control; type: functional; conditions: read-out: GI; procedure, shortened: as §3
RPMI-8226 = assay: Growth inhibition of human RPMI8226 cells at 10 uM relative to control; type: functional; conditions: read-out: GI; procedure, shortened: as §2
U-251 = assay: Growth inhibition of human U251 cells at 10 uM relative to control; type: functional; conditions: read-out: GI; procedure, shortened: as §3
HCC 2998 = assay: Growth inhibition of human HCC2998 cells at 10 uM relative to control; type: functional; conditions: read-out: GI; procedure, shortened: as §2
NCI-H322M = assay: Growth inhibition of human NCI-H322M cells at 10 uM relative to control; type: functional; conditions: read-out: GI; procedure, shortened: as §2
PC-3 = assay: Growth inhibition of human PC3 cells at 10 uM relative to control; type: functional; conditions: read-out: GI; procedure, shortened: as §2

In the case of `Cc1ccccc1-n1c(C)nc2ccccc2c1=O` [METHAQUALONE], the “Ratio TD50/ED50” value (Mus musculus [1]) is reported as 1.14, the Activity (Mus musculus [2]) is reported as 0% and the Activity (Mus musculus [3]) is reported as 50%. For the same molecule, the ED50 (Mus musculus [4]) was 1400 µmol/kg, the LD50 [5] was 2000 µmol/kg and the TD50 at 0.5 h [6] was 1600 µmol/kg. For the same molecule, the selectivity ratio [7] was 1.4, the Activity (Mus musculus [8]) was 100% and the Activity (Mus musculus [9]) was 100%.

In the case of `Cc1ccccc1-n1c(C)nc2cc(N)ccc2c1=S`, the inhibition of growth at 10 µM (BT-549) is reported as 8%, the inhibition of growth at 10 µM (SF-295) is reported as 16.6% and the inhibition of growth at 10 µM (MDA-MB-435) is reported as 9.8%. For the same molecule, the inhibition of growth at 10 µM (HOP-62) was 5.5%, the inhibition of growth at 10 µM (SNB-19) was 2% and the inhibition of growth at 10 µM (OVCAR-5) was 10%. The inhibition of growth at 10 µM (NCI-H522) was 4%, the inhibition of growth at 10 µM (SNB-75) was 15.5% and the inhibition of growth at 10 µM (UO-31) was 22%. The inhibition of growth at 10 µM (CAKI-1) was 5%, the inhibition of growth at 10 µM (Malme-3M) was 17% and the inhibition of growth at 10 µM (KM12) was 8.3%. The inhibition of growth at 10 µM (CCRF-CEM) was 9.5%, the inhibition of growth at 10 µM (M14) was 4% and the inhibition of growth at 10 µM (T47D) was 11%. The inhibition of growth at 10 µM (TK-10) was 10%, the inhibition of growth at 10 µM (HCT-15) was 2.5% and the inhibition of growth at 10 µM (SF-539) was 2%. For the same molecule, the inhibition of growth at 10 µM (EKVX) was 15.2%, the inhibition of growth at 10 µM (SK-OV-3) was 5% and the inhibition of growth at 10 µM (SF-268) was 10.6%. The inhibition of growth at 10 µM (A498) was 20%, the inhibition of growth at 10 µM (UACC-62) was 9% and the inhibition of growth at 10 µM (RPMI-8226) was 4%. It also gave an inhibition of growth at 10 µM (U-251) of 6%, an inhibition of growth at 10 µM (HCC 2998) of 16.6% and an inhibition of growth at 10 µM (NCI-H322M) of 11.1%. For the same molecule, the inhibition of growth at 10 µM (PC-3) was 9.5%.
